High-throughput results (PubChem)
OX1R antag-1: antagonists of human orexin 1 receptor | O43613 | CHO/OX1R cells, Fluo-8 calcium fluorescence, orexin A | inhibition, % at 5 µM | 330,000 tested, 0.43% active | AID 434989;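 active = inhibition above its plate's threshold, mean inhibition of all tested compounds on the plate plus 3 SD, cut at about 37% in these data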;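 note: 0% = orexin A challenge wells and 100% = SB-334867-A antagonist wells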
Target sequence (O43613 whole entry, looked up): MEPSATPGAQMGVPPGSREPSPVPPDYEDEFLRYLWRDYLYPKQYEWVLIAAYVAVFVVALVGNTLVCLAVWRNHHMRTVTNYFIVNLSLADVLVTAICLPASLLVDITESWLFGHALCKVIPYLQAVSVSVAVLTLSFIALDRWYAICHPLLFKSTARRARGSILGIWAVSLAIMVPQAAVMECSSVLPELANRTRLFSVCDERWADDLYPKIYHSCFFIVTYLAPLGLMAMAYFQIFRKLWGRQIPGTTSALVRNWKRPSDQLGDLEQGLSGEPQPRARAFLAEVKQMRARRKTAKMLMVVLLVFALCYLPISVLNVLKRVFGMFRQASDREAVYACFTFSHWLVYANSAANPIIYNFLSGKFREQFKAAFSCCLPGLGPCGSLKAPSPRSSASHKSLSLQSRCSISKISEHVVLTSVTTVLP
MPTP inh: permeability transition pore inhibition; isolated mouse mitochondria, Ca2+ swelling absorbance, 30 min; inhibition, % at 10 µM; 360,000 tested, 1.4% active; AID 602449;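 active = inhibition of 50% or more, scaled per plate between neutral and stimulator controls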;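 note: 0% = DMSO wells given calcium and 100% = 1 mM EGTA wells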
GPR7 antagonist: human neuropeptides B/W receptor 1 antagonism; 290,000 tested, 1.1% active; GPR7-expressing cells, fluorescence antagonist assay; P48145; inhibition, % at 4.4 µM; in the data active = inhibition above about 16%, passing the limit was not always enough;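 note: cells stimulated with the agonist NPW; 0% = agonist with vehicle and 100% = vehicle without agonist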
OX1R antag-2: OX1R (human) antagonism; AID 485270; OX1R-expressing cells, FRET antagonist read-out; inhibition, % at 6.6 µM; 330,000 tested, 1.8% active; O43613; in the data active = inhibition mostly above about 38%, no sharp cut-off; inactive = mostly below about 40%;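 note: 0% = agonist challenge alone and 100% = reference antagonist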
CHO parental Ca: counter-screen for OX1R antagonists: effect in parental CHO cells. 330,000 tested, 0.63% active. parental CHO-K1, ATP-induced calcium, Fluo-8 fluorescence. inhibition, % at 5.6 µM;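 active = inhibition above that plate's mean sample inhibition plus 3 SD, cut at about 26% in these data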;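 note: 0% = ATP-challenged DMSO wells and 100% = DMSO wells without ATP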
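Material: parental CHO cells / Compound: single nominal dose of 5.6 µM per compound / Signal: Fluo-8 fluorescence / Replicates: singlicate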
OX1R Ca confirm: OX1R (human) antagonism, confirmed; AID 492963; shares compounds with OX1R antag-1; 1,100 tested, 38% active; inhibition, % at 5 µM; CHO/OX1R cells, orexin A calcium Fluo-8 fluorescence; in the data active = inhibition above about 29%;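 note: 0% = agonist challenge alone and 100% = reference antagonist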
CHO Ca triplic: counter-screen: parental CHO calcium response change, triplicate; shares compounds with OX1R antag-1; parental CHO-K1, ATP-induced calcium, Fluo-8 fluorescence; inhibition, % at 5.6 µM; 1,100 tested, 9.3% active; AID 492965;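 active = inhibition above a per-plate limit, the mean inhibition of that plate's test compounds plus 3 SD, cut at about 25% in these data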;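 note: 0% = ATP challenge with DMSO and 100% = DMSO without ATP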
OX1R HTRF confirm: confirmation of human orexin 1 receptor antagonists, HTRF format; shares compounds with OX1R antag-2; OX1R-expressing cells, HTRF antagonist assay; inhibition, % at 6.6 µM; 1,800 tested, 49% active; in the data active = inhibition above about 55%;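 note: CHO cells expressing OX1R stimulated with orexin A at about EC80; 0% = agonist challenge alone and 100% = reference antagonist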
CHO-K1 HTRF cnt: signal in parental CHO-K1 cells, OX1R antagonist counter-screen; shares compounds with OX1R antag-2; HTRF counterscreen; inhibition, % at 6.6 µM; 1,800 tested, 48% active; AID 493232; in the data active = inhibition above about 17%;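 note: 0% = agonist challenge with vehicle and 100% = vehicle alone without agonist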
* marks the source's active call; other numbers are inactive results; x = no result given. Shown are actives, neighbours in structure and some others; about 3.8% of the full set was active somewhere.

SMILES	OX1R antag-1	MPTP inh	GPR7 antagonist	OX1R antag-2	CHO parental Ca	OX1R Ca confirm	CHO Ca triplic	OX1R HTRF confirm	CHO-K1 HTRF cnt
COc1cccc(N=Nc2c(N)[nH]n3c(=O)cc(-c4ccccc4)nc23)c1	-10	-1	14	0	-19	x	x	x	x
Cc1nc2ccc(NS(=O)(=O)c3c(F)cc(F)cc3Br)cc2s1	38	10	x	13	-2	15	16	x	x
CC(C)CCC(CCNCc1ccccn1)c1ccc2c(c1)OCO2 (configuration not stated)	-25	0	23	2	-17	x	x	x	x
CCOc1ccccc1C(=O)NCCNC(=O)c1ccccc1OCC	65*	3	x	80*	-5	77*	-14	52	10
CSc1nc2ccc3nc(NC(=O)c4ccccc4)sc3c2s1	46*	2	-7	84*	-15	79*	-13	95*	11
Cc1nn(C)c(C)c1C1C(C#N)=C(N)OC2=C1C(=O)CCC2 (configuration not stated)	-2	1	5	12	-2	x	x	x	x
Cc1cccc(NC(=O)c2ccc(F)c(S(=O)(=O)NCc3ccco3)c2)c1	58*	0	6	86*	-21	44*	-15	75*	3
COc1ccc(S(=O)(=O)N2CCSC2c2ccc(OC)c(OC)c2)cc1 (configuration not stated)	6	7	-12	26	-4	x	x	x	x
O=C1CC(NS(=O)(=O)c2cccnc2)CN1c1ccccc1 (configuration not stated)	-10	-1	x	9	-7	x	x	x	x
O=C(NCC(=O)N1CCN(C(=O)c2ccccc2)CC1)c1ccc(Cl)cc1Cl	-23	0	x	1	-6	x	x	x	x
N=C1S/C(=C\c2cn[nH]c2-c2ccc(F)cc2)C(=O)N1c1ccccc1F	-10	-2	-1	9	-7	x	x	x	x
CCC(C)(C)NC(=O)CN(C(=O)c1csnn1)c1ccccc1-c1ccccc1	72*	2	-11	87*	-24	32*	11	84*	4
O=C(NNC(=O)c1ccc(Br)s1)c1ccc(F)c(S(=O)(=O)N2CCOCC2)c1	15	2	x	7	-3	x	x	x	x
Cc1ccc(CCC(=O)Nc2ccc([N+](=O)[O-])cc2)o1	-3	0	2	5	9	x	x	x	x
O=[N+]([O-])c1cccnc1Sc1ccc(Cl)cc1	-2	0	-8	-6	-1	x	x	x	x
CC(=O)Nc1cccc(OCC(=O)NC(C)c2ccc3ccccc3c2)c1 (configuration not stated)	51*	1	-3	90*	-13	62*	-4	78*	12
COCCCNC(=O)CN(c1cc(Cl)ccc1OC)S(C)(=O)=O	-3	0	-10	1	-4	x	x	x	x
O=C(Nc1cccc(-c2nc3ccccc3[nH]2)c1)c1ccco1	24	1	14	73*	-15	10	-5	50	8
COc1ccc(C(=O)/C=C/c2cn(CN3CCN(C)CC3)c3ccccc23)cc1	25	41	-5	71*	-7	9	-9	33	6
Cc1ccc(/C=C2/Sc3ccccc3N(CC(=O)NCC3CCCO3)C2=O)cc1 (configuration not stated)	55*	-3	-11	77*	-16	59*	-3	88*	7
CCN(CC(=O)Nc1c(F)cccc1F)C(=O)CCCNC(=O)c1ccc(Cl)cc1	-21	-3	x	23	-13	x	x	x	x
COc1ccccc1N1CCN(CC(=O)Nc2c(C)n[nH]c2C)CC1	-20	-2	-6	21	-8	x	x	x	x
Cc1ccc2nsnc2c1S(=O)(=O)NCCc1c(C)[nH]c2ccc(F)cc12	70*	-1	1	78*	-6	38*	-4	62*	5
O=C(Nc1ccccc1)N1CCCN(Cc2ccccc2F)C1	-20	2	-2	3	-9	x	x	x	x
COc1cccc(-c2cc(C(=O)Nc3ccccc3SC)no2)c1	76*	-2	-6	60*	-18	71*	-7	95*	13
